Screening results deposited in PubChem by Johns Hopkins Ion Channel Center.
TRPC6 activator = activators of mouse TRPC6 channel. Q61143. HEK293-TRPC6 membrane potential dye fluorescence; active compounds read high. B-score at 10 µM. actives 0.13% (n = 310,000);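 active means B-score of the integrated fluorescence ratio above library mean plus 3 SD, and starting fluorescence ratio within library mean plus 5 SD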;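 further: higher score means more depolarization so channel activation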
Target sequence (Q61143 whole entry, looked up): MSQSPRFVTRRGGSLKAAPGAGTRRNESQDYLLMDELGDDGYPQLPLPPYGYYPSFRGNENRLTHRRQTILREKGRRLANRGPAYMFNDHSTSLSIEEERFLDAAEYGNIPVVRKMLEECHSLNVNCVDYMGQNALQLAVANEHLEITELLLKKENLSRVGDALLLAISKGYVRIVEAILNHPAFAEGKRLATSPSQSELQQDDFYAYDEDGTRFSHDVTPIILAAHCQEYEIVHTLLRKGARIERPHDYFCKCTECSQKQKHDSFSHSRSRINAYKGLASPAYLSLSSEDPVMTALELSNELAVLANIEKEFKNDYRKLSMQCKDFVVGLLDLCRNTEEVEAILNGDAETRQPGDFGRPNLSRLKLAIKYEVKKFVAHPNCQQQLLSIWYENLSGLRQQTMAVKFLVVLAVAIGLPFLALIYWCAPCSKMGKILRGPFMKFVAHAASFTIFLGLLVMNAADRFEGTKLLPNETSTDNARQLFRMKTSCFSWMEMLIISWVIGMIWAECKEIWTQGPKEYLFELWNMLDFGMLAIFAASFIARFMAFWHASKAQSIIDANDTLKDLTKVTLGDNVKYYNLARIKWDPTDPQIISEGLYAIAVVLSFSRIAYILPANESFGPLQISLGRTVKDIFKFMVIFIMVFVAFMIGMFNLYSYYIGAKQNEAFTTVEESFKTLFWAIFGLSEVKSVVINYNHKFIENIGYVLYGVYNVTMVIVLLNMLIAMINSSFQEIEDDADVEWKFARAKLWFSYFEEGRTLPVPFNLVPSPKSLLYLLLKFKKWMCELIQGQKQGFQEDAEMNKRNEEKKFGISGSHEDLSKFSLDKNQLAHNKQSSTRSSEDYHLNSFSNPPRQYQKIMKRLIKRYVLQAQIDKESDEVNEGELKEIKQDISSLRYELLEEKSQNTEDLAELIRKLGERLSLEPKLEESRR
TRPC4 act = opens the mouse TRPC4 cation channel; B-score at 10 µM; HEK293 TRPC4beta/mu-opioid, Fluo4 calcium fluorescence; active compounds read high; Q9QUQ5; actives 0.49% (n = 310,000);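 active means B-score above 5 SD of library B-scores, and initial fluorescence ratio not above library mean plus 5 SD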;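 further: positive B-score marks a calcium rise read as TRPC4 activation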
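Assay system: HEK293 stable line with TRPC4beta plus mu-opioid receptor. Times: dye 45 min RT, read 110 s. Measured by: kinetic Fluo4 calcium fluorescence. Measure: B score of integrated ratio. Controls: assay buffer as low control, maximal DAMGO as high control.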
TRPC4 potent = allosterically enhances the mouse TRPC4 cation channel; HEK293 TRPC4beta/mu-opioid, DAMGO EC20, Fluo-4 Ca2+ flux; active compounds read high; B-score at 10 µM; actives 0.42% (n = 310,000);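 active means B-score of calcium response area above 5 SD of library B-scores, with initial fluorescence ratio within 5 SD of library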
TRPC4 inh = inhibitors of mouse TRPC4 channel; Q9QUQ5; HEK293 TRPC4beta/mu-opioid, DAMGO-evoked Fluo4 calcium flux; active compounds read low; B-score at 10 µM; actives 0.39% (n = 300,000); AID 2247;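 active means B-score over 3 SD under the library average, no early fluorescence shift, positive overall ratio signal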
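Assay system: HEK293 cells with stable TRPC4beta plus mu-opioid receptor expression; Probe or stimulus: DAMGO in two steps, submaximal then maximal; Dosing: single-point compound dosing; Measured by: Fluo4 calcium-dye fluorescence, kinetic read; Read-out basis: B score from integrated Fluo4 fluorescence ratio.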
TRPC6 inhibitor = blocks the mouse TRPC6 cation channel. Q61143. actives 1.1% (n = 310,000). HEK293-TRPC6, membrane potential dye, ACh-evoked depolarization; active compounds read low. B-score at 10 µM;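 active means B-score under library mean minus 3 SD, initial fluorescence not abnormally high, positive integrated signal ratio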;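 further: B-score derived from integrated fluorescence ratio over the kinetic read; more negative B-score means stronger inhibition of depolarization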
TRPC4 sel inh 2 = second check of whether TRPC6 inhibitors also affect mouse TRPC4; shares compounds with TRPC6 inhibitor; actives 42% (n = 920); HEK293 TRPC4/MOR, membrane potential dye fluorescence; channel activated by saturating DAMGO dose; inhibition, % at 10 µM;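 active means compounds whose fluorescence signal differed from control wells by over 3 SD, either direction, in both duplicate plates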
TRPC4 spec = selectivity of TRPC6 inhibitors: effect on mouse TRPC4 | shares compounds with TRPC6 inhibitor | HEK293 TRPC4/mu-opioid, membrane potential fluorescence | activity change, negative = inhibition, % at 10 µM | actives 61% (n = 920) | AID 2777;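 active means rise or fall in signal beyond 3 SD of buffer-only wells in both replicate plates, either sign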;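 further: integrated kinetic ratio of fluorescence range over baseline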
HEK293 MPD ctr 2-1 = parental HEK293 nonspecific activity of TRPC6 inhibitors, second screen; parental HEK293 membrane potential dye fluorescence; maximal acetylcholine challenge after compound addition; shares compounds with TRPC6 inhibitor; actives 31% (n = 920); AID 2779; signal change vs control, % at 10 µM;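 active means membrane potential signal moving either way by over 3 SD of the maximum-effect control, in both duplicate plates, meaning non-specific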
HEK293 MPD ctr-1 = counter-screen for TRPC6 inhibitors: effect in parental HEK293 cells; membrane potential signal change, % at 10 µM; parental HEK293 membrane potential dye fluorescence; actives 60% (n = 920); shares compounds with TRPC6 inhibitor;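 active means membrane potential signal shifting up or down by more than 3 SD of buffer-only wells, on both duplicate plates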
HEK293 MPD ctr-2 = counter-screen for TRPC6 modulators: effect in parental HEK293 cells | shares compounds with TRPC6 inhibitor | membrane potential dye fluorescence | membrane potential signal change, % at 10 µM | actives 51% (n = 2,400) | AID 488924;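 active means membrane potential signal moves up or down beyond 5 SD from buffer-only wells, on both duplicate plates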
HEK293 MPD ctr 2-2 = second counter-screen for TRPC6 modulators: effect in parental HEK293 cells | actives 14% (n = 2,400) | inhibition, % at 10 µM | shares compounds with TRPC6 inhibitor | membrane potential dye fluorescence; after compound, maximal acetylcholine stimulation;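 active means membrane potential signal drops by more than 5 SD from the mean control signal, in both duplicate plates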
TRPC4/MOR mod = tests whether TRPC6 modulators also affect mouse TRPC4; HEK293 TRPC4/mu-opioid, membrane potential fluorescence; percent change from control (negative = decrease, positive = increase), % at 10 µM; shares compounds with TRPC6 inhibitor; AID 488927; actives 69% (n = 2,400);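 active means membrane potential signal moved up or down beyond 5 SD of buffer control wells, in both duplicate plates, actives on both sides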
TRPC4/MOR inh 2 = second check of whether TRPC6 modulators also affect mouse TRPC4; actives 55% (n = 2,400); shares compounds with TRPC6 inhibitor; HEK293 TRPC4/mu-opioid, membrane potential dye fluorescence; stimulated with maximal-effect DAMGO; inhibition, % at 10 µM;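 active means drop in membrane potential signal beyond 5 SD of the control wells in both duplicate plates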;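 further: TRPC4 counter screen for TRPC6 hits run under conditions tuned for TRPC6 not TRPC4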
TRPC6 inh conf = mouse TRPC6 inhibitor confirmation. shares compounds with TRPC6 inhibitor. HEK293-TRPC6, membrane potential dye, ACh-evoked depolarization. inhibition, % at 10 µM. actives 43% (n = 3,300). AID 488960;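 active means fluorescence ratio falls more than 5 SD below the full-stimulation control mean, in both duplicate runs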;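 further: integrated fluorescence ratio of peak minus minimum over baseline after agonist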
TRPC6 act conf = confirmation of mouse TRPC6 activators; HEK293-TRPC6 membrane potential dye fluorescence, FDSS; actives 11% (n = 2,800); activation, % at 10 µM; shares compounds with TRPC6 inhibitor;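 active means ratio signal rise beyond 5 SD above unstimulated control wells' mean, seen in both duplicate runs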
A number is an active result; – = inactive; · = no result given; + = active, no number. Hits are enriched below; roughly 2.3% of the tested compounds scored in any of these assays.

SMILES	TRPC6 activator	TRPC4 act	TRPC4 potent	TRPC4 inh	TRPC6 inhibitor	HEK293 MPD ctr-2	HEK293 MPD ctr 2-2	TRPC4/MOR mod	TRPC4/MOR inh 2	TRPC6 inh conf	TRPC6 act conf	others
CCN1C(=O)C(CC(=O)Nc2c(C)cccc2C)Nc2cc(S(=O)(=O)N(C)C)ccc21 (stereo not given)	–	–	–	–	–	·	·	·	·	·	·
CN(C)CCCN(C(=O)c1ccco1)c1nc2c(F)cccc2s1	–	–	–	–	-9.8	·	·	·	·	107%	–	TRPC4 sel inh 2=18%;TRPC4 spec=-32%;HEK293 MPD ctr 2-1=26%;HEK293 MPD ctr-1=-300%
COc1ccccc1NC(=O)COc1coc(CN2CCN(c3ccccc3)CC2)cc1=O	–	–	–	–	–	·	·	·	·	·	·
CCCCCCCn1ccc(=N)cc1	–	–	–	–	–	·	·	·	·	·	·
CN(C)C(=O)Cn1cnc2c(cnn2-c2ccc(F)cc2)c1=O	–	–	–	–	–	·	·	·	·	·	·
CCOC(=O)c1ccc(/C=C2/C=C(c3ccccc3)N(c3ccc(Cl)c(C(=O)O)c3)C2=O)cc1	36	72	–	–	–	+	–	377%	–	–	686%
CC(C)CCn1c(=O)c2ccccc2n2c(CCC(=O)NC3CCN(Cc4ccccc4)CC3)nnc12	–	–	–	–	–	·	·	·	·	·	·
Cc1ccc(NC(=S)NCCN(C2CCCCC2)C2CCCC2)cc1C	–	–	–	–	-5.2	110%	–	16%	66%	–	·
COc1ccc(NC(=O)c2cc3ccc4c5ccccc5[nH]c4c3cc2O)cc1	–	–	–	–	–	·	·	·	·	·	·
O=C(CN1CCOCC1)Nc1ccc(OC(F)(F)F)cc1	–	–	–	–	–	·	·	·	·	·	·
COc1cc(/C=N/Nc2nc(N3CCCC3)nc(N3CCCC3)n2)ccc1OCc1ccccc1F	–	–	–	–	-7.37	·	·	·	·	–	–	TRPC4 sel inh 2=–;TRPC4 spec=-14.4%;HEK293 MPD ctr 2-1=–;HEK293 MPD ctr-1=–
c1cc2c3c(cccc3c1)C(N1CCCCCC1)=N2	–	–	–	–	-12	-208%	–	-46%	68%	–	–
CC1CN(C(=O)CSc2nnc(NC(=O)NC(C)(C)C)s2)CC(C)O1 (stereo not given)	–	–	–	–	–	·	·	·	·	·	·
O=C(CSc1nn(-c2ccccc2)c(=S)s1)Nn1cnnc1	–	–	–	–	–	·	·	·	·	·	·
OCCCN=c1cc(-c2ccccc2)oc2ccc(Cl)cc12	–	–	–	–	-7.3	·	·	·	·	77%	–	TRPC4 sel inh 2=68%;TRPC4 spec=-19%;HEK293 MPD ctr 2-1=–;HEK293 MPD ctr-1=-386%
CCCc1cc(NCCCCO)n2c(nc3ccccc32)c1C#N	–	–	–	–	–	·	·	·	·	·	·
COc1ccccc1C(=O)C1CCCN(Cc2ccc3c(c2)OCCO3)C1 (stereo not given)	–	–	–	–	–	·	·	·	·	·	·
O=C(c1ccncc1)N1CCN(S(=O)(=O)c2cccc(Cl)c2)CC1	–	–	–	–	–	·	·	·	·	·	·
Cc1ccc(S(=O)(=O)N2CCN(C(=O)c3cccs3)CC2)cc1C	18	–	–	–	–	–	–	16%	–	·	148%
COc1ccccc1OCC(O)Cn1c(=N)n(Cc2ccccc2)c2ccccc21 (stereo not given)	–	–	–	–	-6.4	122%	–	46%	102%	52%	·
N#Cc1cccc(C(c2nnnn2CCc2ccccc2)N2CCN(C3CCCCC3)CC2)c1 (stereo not given)	–	–	–	–	-5	–	–	–	70%	54%	–
CC(C)NC(=O)/C(=C/c1cn(-c2ccccc2)nc1-c1cccc([N+](=O)[O-])c1)NC(=O)c1ccccc1	–	–	–	–	–	·	·	·	·	·	·
O=C(Nc1ccc([N+](=O)[O-])cn1)C1CC1	–	–	–	–	–	·	·	·	·	·	·
O=[N+]([O-])c1cc(/C=N/O)ccc1N1CCCC1	–	–	–	–	–	·	·	·	·	·	·
OCC[C@H]1C[C@@H](O)[C@H](O)[C@@]2(CCCCO2)O1	–	–	–	–	-7.36	·	·	·	·	–	–	TRPC4 sel inh 2=–;TRPC4 spec=–;HEK293 MPD ctr 2-1=–;HEK293 MPD ctr-1=–
SMILES	TRPC6 activator	TRPC4 act	TRPC4 potent	TRPC4 inh	TRPC6 inhibitor	HEK293 MPD ctr-2	HEK293 MPD ctr 2-2	TRPC4/MOR mod	TRPC4/MOR inh 2	TRPC6 inh conf	TRPC6 act conf	others
O=C(NC(=S)Nc1ccccc1N1CCCC1)c1ccc([N+](=O)[O-])cc1	–	–	–	–	–	·	·	·	·	·	·
COc1cc(CCC(=O)OCC(=O)N(CCC#N)c2ccccc2)cc(OC)c1OC	–	–	–	–	-5.4	–	–	–	–	–	–
N#Cc1c(N2CCCC(O)C2)nc(N)c2c(N)nc3c(c12)CC(=O)N3C12CC3CC(CC(C3)C1)C2 (stereo not given)	–	–	–	–	-6.1	–	–	–	–	–	–
CN(NS(=O)(=O)c1ccc(Cl)cc1)c1nc(C(F)(F)F)nc2ccccc12	–	–	–	–	-5.6	–	–	–	–	–	–
O=C(c1cccs1)N1CCN(C23CC4CC(CC(C4)C2)C3)CC1	–	–	–	–	-6.3	114%	–	18%	–	44%	·
CCOC(=O)c1ccc(COC(=O)c2ccc3c(c2)-c2ccccc2C3=O)cc1	–	–	–	–	–	·	·	·	·	·	·
Cn1c(=O)n(Cc2ccco2)c(=N)c2c3c(sc21)CCC3	–	–	–	–	-7.1	-184%	–	-32%	46%	36%	–
